Experimental data taken from PMC6440678 (Clinical and Translational Science, 2018).

Assays:
[1] = Plasma pharmacokinetics of PF‐04447943, phase Ib study; format: in vivo, human; conditions: for AUC0−12 (dn) / Cmax (dn): dose normalized to 1 mg; for AUC0−12 (dn) / Cmax (dn) / Cmax: geometric mean (geometric %CV); for Tmax / Cmax / AUC(0-t): human, plasma; for Tmax / Cmax: oral; for AUC(0-t): po
HbF and Hb levels = assay: Hematology; format: in vivo, human; conditions: day 29, 5‐mg or 25‐mg twice‐daily groups
In short: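 Stable SCD patients randomized 3:1 active:placebo to oral test compound 5 mg or 25 mg or placebo, twice daily ~12 h apart with water for 29 (+1) days. HbF (%) was measured centrally at baseline and before dosing on day 29. Baseline HbF was classed low (<10%) or high (≥10%), split at the sample median.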

[2] = system: patients with stable sickle cell disease; assay: Safety and tolerability, phase Ib study; format: in vivo, human
plasma cGMP = assay: Plasma cGMP levels in SCD patients; format: in vivo, human; conditions: PF‐04447943 treatment, current study (data not shown)
[3] = system: cGMP in mouse brain tissue; conditions: systemic administration; cited from earlier work
Townes SCD mice = conditions: PF‐04447943 alone, pretreatment; cited from earlier work
[4] = system: cGMP in cerebral spinal fluid; conditions: systemic administration; cited from earlier work
[5] = system: neutrophil‐platelet and monocyte‐platelet aggregates; assay: Leukocyte‐platelet aggregates by flow cytometry in SCD patients; format: in vivo, human; conditions: day 29, 25 mg twice daily
In short: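 Citrated whole blood was taken before dosing on days 1, 2, 7, 14, 21 and 29 and at baseline. Within 30 min it was mixed with FacsLysing solution and refrigerated, then spun 5 min at 500 g. Cells were resuspended in HEPES/NaCl/0.5% BSA, pH 7.4, and stained with PC5-anti-CD14 plus PE-CD42a or isotype. Flow cytometry reported aggregates as % cells and size as CD42a MFI. Day-29 percent change was estimated by repeated-measures model, with Holm-Bonferroni-adjusted P.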

[6] = system: hospitalized patients with SCD and VOC; conditions: randomized, placebo‐controlled; cited from earlier work
Berkeley SCD mouse model = conditions: administered after a challenge; cited from earlier work
[7] = 5 mg twice daily, % of patients

SMILES: C[C@@H]1CN(Cc2ncccn2)C[C@H]1c1nc2c(cnn2C2CCOCC2)c(=O)[nH]1 [PF‐04447943, 6‐[(3S,4S)‐4‐methyl‐1‐(pyrimidin‐2‐ylmethyl)pyrrolidin‐3‐yl]‐1‐(tetrahydro‐2H‐pyran‐4‐yl)‐1,5‐dihydro‐4H‐pyrazolo[3,4‐d]pyrimidin‐4‐one]
- dose proportionality of plasma exposure (AUC0‐12, Cmax) ([1]; 5 and 25 mg, day 1): dose proportional
- AUC0−12 (dn) ([1]; day 1, 5 mg): 48 (35) ng·h/mL/mg
- Cmax (dn) ([1]; day 1, 5 mg): 9.2 (39) ng/mL/mg
- AUC0−12 (dn) ([1]; day 1, 25 mg): 47 (29) ng·h/mL/mg
- Cmax (dn) ([1]; day 1, 25 mg): 9.9 (31) ng/mL/mg
- Tmax ([1]; 5 mg): 1.9 h
- Cmax ([1]; 5 mg, day 1, 5 mg): 45.8 ng/mL
- Tmax ([1]; 25 mg): 1 h
- Cmax ([1]; 25 mg, day 1, 25 mg): 248 ng/mL
- AUC(0-t) ([1]; 5 mg): 242 ng·h/mL
- AUC(0-t) ([1]; 25 mg): 1170 ng·h/mL
- change in HbF level (HbF and Hb levels): No significant changes
- patients who experienced sickle cell pain crisis ([2]; 5 mg twice daily): 14%
- treatment‐related AE: dizziness [2, 7]: 0%
- treatment‐related AE: fatigue [2, 7]: 0%
- treatment‐related AE: headache ([2]; 5 mg twice daily, up to 29 days, % of patients): 0%
- patients who experienced sickle cell pain crisis ([2]; 25 mg twice daily): 13%
- treatment‐related AE: dizziness ([2]; 25 mg twice daily, % of patients): 13%
- deaths during the study ([2]; 5 and 25 mg twice daily): No deaths occurred
- tolerability ([2]; 5 and 25 mg twice daily, 29‐day treatment period): well tolerated
- change in plasma cGMP levels (plasma cGMP): no significant changes
- cGMP in mouse brain tissue [3]: accumulation of cGMP in mouse brain tissue
- number of neutrophil‐platelet aggregates (Townes SCD mice): decrease in neutrophil‐platelet aggregates
- cGMP in cerebral spinal fluid in the rat [4]: dose‐dependent increases
- reduction from baseline in size of neutrophil‐platelet aggregates ([5]; adjusted P = 0.018): 34%
- reduction from baseline in number of circulating monocyte‐platelet aggregates ([5]; adjusted P = 0.025): 52%
- reduction from baseline in number of neutrophil‐platelet aggregates ([5]; adjusted P = 0.095): 46%
- reduction from baseline in size of circulating monocyte‐platelet aggregates ([5]; adjusted P = 0.140): 36%

SMILES: C[C@@H]1O[C@@H](O[C@@H]2[C@@H](NC(=O)c3cc(=O)[nH]c(=O)[nH]3)C[C@@H](C(=O)NCCNC(=O)COCCOCC(=O)Nc3cc(S(=O)(=O)O)cc4cc(S(=O)(=O)O)cc(S(=O)(=O)O)c34)C[C@H]2O[C@@H]2O[C@H](CO)[C@H](O)[C@H](O[C@@H](CC3CCCCC3)C(=O)O)[C@H]2OC(=O)c2ccccc2)[C@@H](O)[C@H](O)[C@@H]1O [rivipansel]
- time to VOC resolution, length of stay, parenteral opioid requirement [6]: trends toward improved
- leukocyte adhesion (Berkeley SCD mouse model): reduced leukocyte adhesion
